We go through 13 compounds from ChEMBL document CHEMBL1157134, “Liposomal formulation of retinoids designed for enzyme triggered release” (J Med Chem, 2010).

Data set [1] deals with HT-29. Put plainly: Cytotoxicity against human HT-29 cells after 48 hrs by MTT assay in presence of Agkistrodon piscivorus piscivorus venom sPLA2. The format is functional, cell-based. The conditions noted are these: HT-29, 48 h. In outline:
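HT-29 cells (McCoy's 5A, 10% fetal calf serum) plated at 1 × 10⁴ cells/well 24 h before dosing. Liposomal prodrugs diluted in PBS, lipid concentration set by phosphorus analysis; snake venom sPLA₂ added to a final 5 nM. Cells exposed for 24 h, washed, then kept in complete medium another 48 h. Viability read by MTT, mean ± SD, n ≥ 3.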
In general terms: Formazan colour is commonly taken as a measure of viable cells.

The test system of data set [2] is COLO 205. In words: Cytotoxicity against human COLO205 cells after 48 hrs by MTT assay. The format is functional, cell-based. The conditions noted are these: COLO 205, 48 h. In a few lines: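 Colo205 cells grown in RPMI 1640 with 10% fetal calf serum and 1% Pen-Strep at 5% CO₂, seeded at 2 × 10⁴ cells/well 24 h before treatment. Dosing used conditioned medium carrying about 100 ng/mL sPLA₂ IIA. Exposure was 24 h, then a wash and 48 h in complete medium before MTT. Reported as mean ± SD, n = 3 or more.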

Data set [3] deals with HT-29. In words: Cytotoxicity against human HT-29 cells after 48 hrs by MTT assay. The conditions noted are these: HT-29, 48 h. The format is functional, cell-based. In a few lines:
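HT-29 cells grown in McCoy's 5A with 10% fetal calf serum and 1% Pen-Strep, seeded at 1 × 10⁴ cells/well 24 h before dosing. Tested with or without snake (Agkistrodon piscivorus piscivorus) venom sPLA₂ at 5 nM final. Exposure was 24 h, then a wash and 48 h in complete medium before MTT viability. Mean ± SD, n = 3 or more.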

A short description of data set [4]: Cytotoxicity against human MT3 cells after 48 hrs by MTT assay. As to conditions: MT-3, 48 h. It is filed as functional, cell-based. In a few lines: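 MT-3 breast cancer cells grown in RPMI 1640 with 10% fetal calf serum and 1% Pen-Strep at 5% CO₂, plated at 1 × 10⁴ cells/well 24 h ahead. Retinoids were given in DMSO/water, final DMSO ≤0.5%. Exposure was 24 h, then a wash and 48 h in complete medium before MTT. Mean ± SD, n = 3.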

Data set [5] is described as follows: Inhibition of sPLA2 from Naja mossambica mossambica by fluorescence technique.
Data set [6] can be described thus: Stability assessed as compound degradation after 48 hrs by MALDI-TOF MS analysis in presence of Agkistrodon piscivorus piscivorus venom sPLA2. It is filed as ADME. In a few lines: (§1)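 Incubated with purified snake venom sPLA₂ at 37 °C, stirred and shielded from light, for 48 h. Extracts mixed with DHB matrix (DPPG included) and analysed by MALDI-TOF MS for remaining prodrug.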

Data set [7] can be described thus: Stability assessed as compound degradation after 48 hrs by MALDI-TOF MS analysis in presence of Naja mossambica mossambica venom sPLA2. It is filed as ADME. In a few lines:
as §1

Molecules are shown by their SMILES. Bounds are passed on as bounds.

With `CCCCCCCCCCCCCCCCCCOC[C@H](COP(=O)(O)OC[C@H](O)CO)OC(=O)CCCCCCCCCCCCCCCCC`, the values for the IC50 in data set [1], in data set [2] and in data set [3] were 9 µM, 33 µM and above 200 µM, respectively.
For the compound `CCCCCCCCCCCCCCCCCC(=O)OC[C@H](COP(=O)(O)OC[C@H](O)CO)OC(=O)CCCCCCCCCCCCCCCCC`, the IC50 (in general, the concentration that gives 50% inhibition) in data set [1] was 25 µM; in data set [2], 54 µM; in data set [3], above 200 µM.
As to `CCCCCCCCc1ccc(-c2ccc(C(=O)OCCCCCC(=O)O)cc2)cc1`, the results for the IC50 in data set [2], in data set [4] and in data set [3] were 127 µM, 14 µM and above 200 µM, respectively.
As to `CCCCCCCCCCCCCCCCCC(=O)OC[C@@H](O)COP(=O)(O)OCC(O)CO` (some centres not stated), the IC50 in data set [2] was 22 µM; in data set [3], 7 µM.
For `CC1=C(/C=C/C(C)=C/C=C/C(C)=C/C(=O)OCCCCCC(=O)O)C(C)(C)CCC1`, the half-maximal inhibitory concentration (IC50) stood at 8 µM in data set [5], 17 µM in data set [2], 17 µM in data set [4] and 3.6 µM in data set [3]. For the same compound, the Ki – broadly, a measure of affinity in units of concentration, obtained from inhibition or displacement – in data set [5] came out at 6 µM.
For `CCCCCCCCCCCCCCCCCCOC[C@@H](O)COP(=O)(O)OC[C@@H](O)CO`, the figures for the IC50 in data set [2] and in data set [3] were 25 µM and 11 µM, respectively.
For the compound `CCCCCCCCCCCCCCCCCC(=O)OC[C@H](COP(=O)([O-])OC[C@@H](O)CO)OC(=O)CCCCCOC(=O)c1ccc(-c2ccc(CCCCCCCC)cc2)cc1.[Na+]`, the Stability entry in data set [6] and in data set [7] was “Unstable” throughout. In addition, the IC50 in data set [1] was 8 µM; in data set [2], 19 µM; in data set [3], above 200 µM.
On to `CCCCCCCCCCCCCCCCCCOC[C@H](COP(=O)([O-])OC[C@@H](O)CO)OC(=O)CCCCCOC(=O)c1ccc(-c2ccc(CCCCCCCC)cc2)cc1.[Na+]`, for which the Stability entry in data set [6] and in data set [7] was “Unstable” throughout. The IC50 was 3 µM in data set [1], 7 µM in data set [2] and above 200 µM in data set [3].
Take `CCCCCCCCCCCCCCCCCC(=O)OC[C@H](COP(=O)([O-])OC[C@@H](O)CO)OC(=O)CCCCCOC(=O)/C=C(C)/C=C/C=C(C)/C=C/C1=C(C)CCCC1(C)C.[Na+]`: the Stability entry in data set [6] and in data set [7] was “Unstable” in each case. In addition, the IC50 in data set [1] is 6 µM; in data set [2] it was 12 µM; in data set [3] it was above 200 µM.
`CCCCCCCCCCCCCCCCCCOC[C@H](COP(=O)([O-])OC[C@@H](O)CO)OC(=O)CCCCCOC(=O)/C=C(C)/C=C/C=C(C)/C=C/C1=C(C)CCCC1(C)C.[Na+]`: in data set [6], the Stability result is given as “Unstable”. Moreover, the figures for the IC50 in data set [1], in data set [2] and in data set [3] were 7 µM, 16 µM and above 200 µM, respectively.
Regarding `CCCCCCCCc1ccc(-c2ccc(C(=O)O)cc2)cc1`, the IC50 in data set [2] was above 200 µM; in data set [4], 51 µM; in data set [3], above 200 µM.
For the compound `CCCCCCCCCCCCCCCCCC(=O)O` [STEARIC ACID], the IC50 in data set [2] and in data set [3] was above 200 µM throughout.
Consider `CC1=C(/C=C/C(C)=C/C=C/C(C)=C/C(=O)O)C(C)(C)CCC1` [TRETINOIN], for which the IC50 in data set [5] worked out at 15 µM; in data set [2], 37 µM; in data set [4], 30 µM; in data set [3], 4.3 µM. Also, affinity in data set [5] was put at a Ki of 11 µM.
